The test system of data set [1] is Orthopoxvirus vaccinia. The experiment in a line: Inhibition of N7-MTase activity of Vaccinia virus mRNA capping enzyme D1/D12 complex using GpppAC4 and [3H]SAM as substrate at 50 uM preincubated with enzyme followed by substrate addition and measured after 30 mins by filter binding assay. Put shortly:
(§1)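 Filter binding assay in 40 mM Tris-HCl pH 8.0, 1 mM DTT, 1 mM MgCl2, 2 µM SAM, 0.1 µM 3H-SAM and 0.7 µM GpppAC4 RNA. Enzyme is nsp14 (50 nM), hRNMT (50 nM) or vaccinia D1–D12 (41 U). Compound is at 50 µM with 5% final DMSO. Reactions run 30 min at 30 °C, are stopped by ice-cold water dilution, and 3H on DEAE filters is counted. Percent inhibition is relative to a 5% DMSO control, mean of three experiments.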

The subject of data set [2] is Severe acute respiratory syndrome-related coronavirus. As to the kind of experiment: Binding affinity to SARS-CoV nsp14 assessed as increase in melting temperature at 1 mM at pH 7.5 by differential scanning fluorimetry. Put shortly: (§2)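 Purified SARS-CoV nsp14 (5 µM) in 20 mM HEPES pH 7.5, 150 mM NaCl and 1X SYPRO orange, with 1 mM compound (DMSO stock; SAM and sinefungin from water). Protein is mixed with compound before dye is added. Fluorescence is read from 20 to 95 °C at 0.2 °C/min. Tm comes from curve fitting, and ΔTm is taken against a 5% DMSO control.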
Background: Differential scanning fluorimetry follows unfolding on heating by fluorescence.

Data set [3] in a line: Inhibition of N7-MTase activity of N-terminal His6-tagged SARS-CoV nsp14 expressed in Escherichia coli using GpppAC4 and [3H]SAM as substrate preincubated with enzyme followed by substrate addition and measured after 30 mins by filter binding assay. More on the design: species or system Severe acute respiratory syndrome-related coronavirus. Put shortly: (§3)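 Dose-response filter binding assay with nsp14 or hRNMT (each 50 nM) pre-incubated with increasing compound concentrations (5% final DMSO). Then 0.7 µM GpppAC4, 2 µM SAM and 0.1 µM 3H-SAM are added in Tris pH 8.0/DTT/MgCl2, 30 min at 30 °C. IC50 is taken from a Hill slope fit, mean of three independent experiments.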

The test system of data set [4] is Severe acute respiratory syndrome-related coronavirus. As to the kind of experiment: Inhibition of N7-MTase activity of N-terminal His6-tagged SARS-CoV nsp14 expressed in Escherichia coli using GpppAC4 and [3H]SAM as substrate at 50 uM preincubated with enzyme followed by substrate addition and measured after 30 mins by filter binding assay. Put shortly:
as §1

The subject of a further data set is Zika virus. As to the kind of experiment: Inhibition of 2'-O-methyltransferase in Zika virus at 200 uM.
Data set [5] concerns Orthopoxvirus vaccinia. The experiment in a line: Inhibition of 2'-O-methyltransferase activity of Vaccinia virus VP39 at 200 uM.
Data set [6] has as its system Severe acute respiratory syndrome-related coronavirus. The experiment in a line: Binding affinity to SARS-CoV nsp14 assessed as melting temperature at 1 mM at pH 7.5 by differential scanning fluorimetry. Put shortly:
as §2

In another data set the test system is Dengue virus. As to the kind of experiment: Inhibition of 2'-O-methyltransferase in Dengue virus at 200 uM.
The next data set relates to West Nile virus. As to the kind of experiment: Inhibition of 2'-O-methyltransferase in West-Nile virus at 200 uM.
Data set [7] deals with Severe acute respiratory syndrome-related coronavirus. As to the kind of experiment: Inhibition of 2'-O-MTase activity of SARS-CoV nsp10/16 complex at 200 uM.
In data set [8] the target is RNA-N7 MTase (mRNA cap guanine-N(7) methyltransferase) (Homo sapiens, UniProt O43148). As to the kind of experiment: Inhibition of N-terminal His6-tagged human RNA-N7 MTase expressed in Escherichia coli using GpppAC4 and [3H]SAM as substrate at 50 uM preincubated with enzyme followed by substrate addition and measured after 30 mins by filter binding assay. Particulars: probe GpppAC4 and [3H]SAM. Put shortly: as §1
Sequence of RNA-N7 MTase (mRNA cap guanine-N(7) methyltransferase) (O43148 whole entry): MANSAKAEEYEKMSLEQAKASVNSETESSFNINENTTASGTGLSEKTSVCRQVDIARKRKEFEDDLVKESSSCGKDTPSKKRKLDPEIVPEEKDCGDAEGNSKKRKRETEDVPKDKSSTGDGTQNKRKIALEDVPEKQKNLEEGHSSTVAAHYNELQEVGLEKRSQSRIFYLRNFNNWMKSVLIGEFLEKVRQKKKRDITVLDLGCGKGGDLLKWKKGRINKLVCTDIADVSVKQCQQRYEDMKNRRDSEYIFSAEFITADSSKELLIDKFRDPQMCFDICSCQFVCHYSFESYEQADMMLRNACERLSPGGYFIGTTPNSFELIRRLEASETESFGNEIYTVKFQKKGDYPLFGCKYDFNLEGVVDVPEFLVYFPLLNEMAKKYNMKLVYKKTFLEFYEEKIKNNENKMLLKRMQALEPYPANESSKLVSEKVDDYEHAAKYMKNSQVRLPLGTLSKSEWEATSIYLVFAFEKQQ

Data set [9] deals with mRNA cap guanine-N(7) methyltransferase (Homo sapiens, UniProt O43148). As to the kind of experiment: Inhibition of N-terminal His6-tagged human RNA-N7 MTase expressed in Escherichia coli using GpppAC4 and [3H]SAM as substrate preincubated with enzyme followed by substrate addition and measured after 30 mins by filter binding assay. Put shortly: as §3
Sequence of mRNA cap guanine-N(7) methyltransferase (O43148 whole entry): as above

Calls of active or inactive are those of the source. The calls are words filed in the database; no cut-off is given here.

Data on six molecules can be found in ChEMBL document CHEMBL4765355, “Synthesis of adenine dinucleosides SAM analogs as specific inhibitors of SARS-CoV nsp14 RNA cap guanine-N7-methyltransferase” (Eur J Med Chem, 2020).

In general, inhibition refers to the drop in the measured response relative to a control, in per cent. In general, ΔTm refers to the shift of the melting midpoint relative to a reference. For orientation: IC50 means the concentration that gives 50% inhibition. Lower therefore signals greater potency in that assay.

As to `Nc1ncnc2c1ncn2[C@@H]1OC(CN(CCO[C@@H]2[C@H](O)C(CO)O[C@H]2n2cnc3c(N)ncnc32)Cc2ccc(Cl)c([N+](=O)[O-])c2)[C@@H](O)[C@H]1O` (single isomer, unassigned), the results for the inhibition (with Orthopoxvirus vaccinia [1]; in data set [4]) were 4.3% and 94%, respectively. In addition, in data set [2], the ΔTm amounted to 4.6 °C. The same molecule had an IC50 in [3] of 2.4 µM. Also, the inhibition result (in the data set on Zika virus; in the data set with Orthopoxvirus vaccinia [5]; in the data set on Dengue virus; with West Nile virus; in [7]) was “inactive” throughout. In data set [6], the Tm was above 40 °C.
For `COc1ccc(S(=O)(=O)N(CCO[C@@H]2[C@H](O)C(CO)O[C@H]2n2cnc3c(N)ncnc32)CC2O[C@@H](n3cnc4c(N)ncnc43)[C@H](O)[C@@H]2O)c([N+](=O)[O-])c1` (single isomer, unassigned), the inhibition in the data set with Orthopoxvirus vaccinia [1] was 4.6%; in data set [4], 96.6%. This molecule registered an inhibition at 0.5 h, 50 µM in data set [8] of 31.8%. Further, the ΔTm in [2] amounted to 4.6 °C. For the same molecule, the IC50 was 3.9 µM in data set [3] and above 500 µM in [9]. Moreover, the inhibition result (in the data set with Zika virus; in the data set on Orthopoxvirus vaccinia [5]; with Dengue virus; with West Nile virus; in data set [7]) was “inactive” in each case. Further, the Tm in data set [6] is above 40 °C.
`Nc1ncnc2c1ncn2[C@@H]1O[C@H](CN(CCO[C@@H]2[C@H](O)[C@@H](CO)O[C@H]2n2cnc3c(N)ncnc32)CC[C@H](N)C(=O)O)[C@@H](O)[C@H]1O`: the inhibition with Orthopoxvirus vaccinia [1] was determined as 85.8%; in [4], 72%. Moreover, the inhibition at 0.5 h, 50 µM in data set [8] amounted to 77.4%. Further, the IC50 was found to be 40.6 µM in data set [3] and 10.9 µM in [9]. Further, the inhibition entry (in the data set with Zika virus; in the data set with Orthopoxvirus vaccinia [5]; in the data set with Dengue virus; in the data set with West Nile virus; in [7]) was “inactive” throughout.
For `Nc1ncnc2c1ncn2[C@@H]1OC(CN(CCO[C@@H]2[C@H](O)C(CO)O[C@H]2n2cnc3c(N)ncnc32)Cc2ccc(Cl)cc2)[C@@H](O)[C@H]1O` (single isomer, unassigned), the inhibition was 4.5% in the data set with Orthopoxvirus vaccinia [1] and 75.9% in data set [4]. Further, in data set [8], the inhibition at 0.5 h, 50 µM was found to be 14.7%. For the same molecule, the thermal shift (ΔTm) in [2] was 4.6 °C. The molecule further yielded a half-maximal inhibitory concentration (IC50) in data set [3] of 9.9 µM. The inhibition entry (in the data set with Zika virus; in the data set on Orthopoxvirus vaccinia [5]; in the data set with Dengue virus; in the data set on West Nile virus; in data set [7]) was “inactive” each time. Moreover, the Tm in [6] is above 40 °C.
Turning to `Nc1ncnc2c1ncn2[C@@H]1OC(CN(CCO[C@@H]2[C@H](O)C(CO)O[C@H]2n2cnc3c(N)ncnc32)S(=O)(=O)c2ccc(Cl)cc2)[C@@H](O)[C@H]1O` (single isomer, unassigned), the inhibition in the data set on Orthopoxvirus vaccinia [1] was determined as 19.7%; in [4] it was 96.2%. The same molecule showed an inhibition at 0.5 h, 50 µM in [8] of 20.2%. Also, the ΔTm in data set [2] is 4.6 °C. For the same molecule, in [3], the IC50 was determined as 1.5 µM. Further, the inhibition result (in the data set with Zika virus; in the data set with Orthopoxvirus vaccinia [5]; in the data set on Dengue virus; in the data set with West Nile virus; in data set [7]) was “inactive” in each case. Besides, the Tm in data set [6] is above 40 °C.
Take `Nc1ncnc2c1ncn2[C@@H]1O[C@H](C[C@@H](N)CC[C@H](N)C(=O)O)[C@@H](O)[C@H]1O` [SINEFUNGIN]: the inhibition in the data set with Orthopoxvirus vaccinia [1] amounted to 99.8%; in data set [4] it was 98.3%. The same molecule came in with an inhibition at 0.5 h, 50 µM in data set [8] of 99.8%. Moreover, the shift in melting temperature (ΔTm) in data set [2] was found to be 4.4 °C. Besides, the results for the IC50 in data set [3] and in data set [9] were 0.36 µM and below 0.05 µM, respectively.
